pEC50: −log10 of the molar value. Activity calls are given as the source filed them. The rule behind the calls is not given here.
Tested on: not listed separately
Assay: Plasma concentration in Wistar rat at 10 mg/kg, po after 3 days
Type: ADME, organism-based
Parameters: dose 10 mg/kg, route oral
Conditions: not given

concentration at 72 h	Structure (SMILES)
236 ng/mL	CCc1cc(-c2noc(-c3sc(CC)c4c3CCC(C)(C)C4)n2)cc(C)c1OC[C@@H](O)CNC(=O)CO

Tested on: not listed separately
Assay: Volume of distribution at steady state in Wistar rat at 1 mg/kg, iv
Type: ADME, organism-based
Parameters: dose 1 mg/kg, route intravenous
Conditions: in vivo, read-out: Vdss
In short: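 Male Wistar rats (~250 g), jugular vein and carotid artery catheters implanted 2 days before dosing under isoflurane with buprenorphine analgesia. 1 mg/kg given as a 5 min jugular infusion in aqueous mixed micellar vehicle (phospholipids, bile acids). Serial EDTA blood sampling up to 24 h. Plasma analysed by LC-MS-MS after methanol precipitation. Noncompartmental analysis.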

Vd	Structure (SMILES)
3.5 L/kg	CCc1cc(-c2noc(-c3sc(CC)c4c3CCC(C)(C)C4)n2)cc(C)c1OC[C@@H](O)CNC(=O)CO

Tested on: Rattus norvegicus
Assay: Lymphopenic activity in Wistar rat assessed as reduction in blood lymphocyte count at 10 mg/kg, po after 24 hrs
Type: functional
Conditions: not given
In short: (§1)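 Normotensive male Wistar rats given 1–10 mg/kg by gavage in 5% DMSO/7.5% succinylated gelatin. Blood taken before and 3, 6 and 24 h after dosing, with later times for some compounds. Lymphocytes counted by hematology analyzer. % LC change calculated per animal relative to the predose value (=100%). Mean ± SEM.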

Structure (SMILES)	Activity
CCc1cc(-c2noc(-c3sc(CC)c4c3CCC(C)(C)C4)n2)cc(C)c1OC[C@@H](O)CNC(=O)CO	Active

Tested on: not listed separately
Assay: Drug uptake in Wistar rat mesenteric lymph at 10 mg/kg, po after 6 hrs
Type: ADME, organism-based, Mesenteric lymph node
Parameters: dose 10 mg/kg, route oral
Conditions: read-out: Drug uptake
In short: (§2)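 Male Wistar rats given 10 mg/kg orally in 5% DMSO/succinylated gelatin. At selected times, anesthesia with thiobutobarbital 150 mg/kg ip, laparotomy and thoracic lymph duct catheter. Mesenteric lymph collected for at least 10 min, with a plasma sample at mid-collection. Methanol precipitation, then LC-MS-MS with internal standard.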

concentration at 6 h	Structure (SMILES)
4590 ng/mL	CCc1cc(-c2noc(-c3sc(CC)c4c3CCC(C)(C)C4)n2)cc(C)c1OC[C@@H](O)CNC(=O)CO

Tested on: not listed separately
Assay: Cmax in Wistar rat mesenteric lymph at 10 mg/kg, po
Type: ADME, organism-based, Mesenteric lymph node
Parameters: dose 10 mg/kg, route oral
Conditions: not given
In short: as §2

Cmax	Structure (SMILES)
8090 ng/mL	CCc1cc(-c2noc(-c3sc(CC)c4c3CCC(C)(C)C4)n2)cc(C)c1OC[C@@H](O)CNC(=O)CO

Tested on: not listed separately
Assay: Cmax in Wistar rat at 10 mg/kg, po
Type: ADME, organism-based
Parameters: dose 10 mg/kg, route oral
Conditions: in vivo
In short: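 Male Wistar rats (~250 g), 10 mg/kg by gavage as a DMSO solution added to 7.5% succinylated gelatin in water (5% DMSO final). Sublingual blood under light isoflurane predose and at 0.5, 1, 2, 3, 4, 6, 8, 24 h into EDTA. Plasma LC-MS-MS after methanol precipitation. Noncompartmental parameters. Bioavailability referenced to 1 mg/kg iv.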

Cmax	Structure (SMILES)
1450 ng/mL	CCc1cc(-c2noc(-c3sc(CC)c4c3CCC(C)(C)C4)n2)cc(C)c1OC[C@@H](O)CNC(=O)CO

Tested on: not listed separately
Assay: Plasma concentration in Wistar rat at 10 mg/kg, po after 1 hr
Type: ADME, organism-based
Parameters: dose 10 mg/kg, route oral
Conditions: not given
In short: as §2

concentration at 1 h	Structure (SMILES)
44.4 ng/mL	CCc1cc(-c2noc(-c3sc(CC)c4c3CCC(C)(C)C4)n2)cc(C)c1OC[C@@H](O)CNC(=O)CO

Target: Sphingosine 1-phosphate receptor 1 (Homo sapiens, UniProt P21453)
Sequence (P21453 whole entry): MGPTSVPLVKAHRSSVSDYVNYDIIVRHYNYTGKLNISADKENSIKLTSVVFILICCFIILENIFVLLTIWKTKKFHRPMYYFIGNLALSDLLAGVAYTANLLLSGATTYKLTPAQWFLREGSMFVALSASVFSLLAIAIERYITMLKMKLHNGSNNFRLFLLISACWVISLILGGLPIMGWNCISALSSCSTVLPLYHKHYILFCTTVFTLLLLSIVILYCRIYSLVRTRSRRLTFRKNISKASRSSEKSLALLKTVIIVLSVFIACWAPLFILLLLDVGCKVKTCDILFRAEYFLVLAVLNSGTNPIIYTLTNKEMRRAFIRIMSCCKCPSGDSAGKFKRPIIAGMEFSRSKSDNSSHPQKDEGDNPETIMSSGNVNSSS
Assay: Agonist activity at human recombinant S1P1 receptor expressed in CHO cells assessed as membrane-bound 35S-GTPgammaS incubated 30 mins prior to substrate addition measured after 1 hr by topcount scintillation counting analysis
Type: functional, cell-based
Conditions: not given

pEC50	Structure (SMILES)
8.34	CCc1cc(-c2noc(-c3sc(CC)c4c3CCC(C)(C)C4)n2)cc(C)c1OC[C@@H](O)CNC(=O)CO

Tested on: not listed separately
Assay: Plasma concentration in Wistar rat at 10 mg/kg, po after 24.8 hrs
Type: ADME, organism-based
Parameters: dose 10 mg/kg, route oral
Conditions: not given
In short: as §2

concentration at 24.8 h	Structure (SMILES)
680 ng/mL	CCc1cc(-c2noc(-c3sc(CC)c4c3CCC(C)(C)C4)n2)cc(C)c1OC[C@@H](O)CNC(=O)CO

Tested on: not listed separately
Assay: Plasma concentration in Wistar rat at 10 mg/kg, po after 2.3 hrs
Type: ADME, organism-based
Parameters: dose 10 mg/kg, route oral
Conditions: not given
In short: as §2

concentration at 2.3 h	Structure (SMILES)
123 ng/mL	CCc1cc(-c2noc(-c3sc(CC)c4c3CCC(C)(C)C4)n2)cc(C)c1OC[C@@H](O)CNC(=O)CO

Tested on: not listed separately
Assay: Intrinsic clearance in Wistar rat hepatocytes assessed per 10^6 cells at 1 uM by LC-MS/MS analysis
Type: ADME, cell-based, Hepatocyte
Conditions: read-out: CLH
In short: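 Male rat hepatocytes from two-step collagenase perfusion (viability ≥85%), plated at 5.0 × 10^5 viable cells/mL on collagen and preincubated ~3 h at 37 °C, 5% CO2. Compound at 1 µM final. Duplicate wells sampled at 0–24 h with methanol/0.3% SDS. LC-MS-MS (MRM). CLint from initial first-order disappearance rates.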

hepatocyte CLint at 1 µM	Structure (SMILES)
3.1 µL/min/1e6 cells	CCc1cc(-c2noc(-c3sc(CC)c4c3CCC(C)(C)C4)n2)cc(C)c1OC[C@@H](O)CNC(=O)CO

Tested on: Rattus norvegicus
Assay: Lymphopenic activity in Wistar rat assessed as reduction in blood lymphocyte count at 10 mg/kg, po after 72 hrs
Type: functional
Conditions: not given
In short: as §1

Structure (SMILES)	Activity
CCc1cc(-c2noc(-c3sc(CC)c4c3CCC(C)(C)C4)n2)cc(C)c1OC[C@@H](O)CNC(=O)CO	Active

Tested on: not listed separately
Assay: Plasma concentration in Wistar rat at 10 mg/kg, po after 3 hrs
Type: ADME, organism-based
Parameters: dose 10 mg/kg, route oral
Conditions: not given

concentration at 3 h	Structure (SMILES)
132 ng/mL	CCc1cc(-c2noc(-c3sc(CC)c4c3CCC(C)(C)C4)n2)cc(C)c1OC[C@@H](O)CNC(=O)CO

Tested on: Rattus norvegicus
Assay: Lymphopenic activity in Wistar rat assessed as reduction in blood lymphocyte count at 10 mg/kg, po after 144 hrs
Type: functional
Conditions: not given
In short: as §1

Structure (SMILES)	Activity
CCc1cc(-c2noc(-c3sc(CC)c4c3CCC(C)(C)C4)n2)cc(C)c1OC[C@@H](O)CNC(=O)CO	Active

Tested on: not listed separately
Assay: Lipophilicity, log D of the compound at pH 7.4
Type: physicochemical
Conditions: buffer

logD	Structure (SMILES)
4.3	CCc1cc(-c2noc(-c3sc(CC)c4c3CCC(C)(C)C4)n2)cc(C)c1OC[C@@H](O)CNC(=O)CO

Target: Sphingosine 1-phosphate receptor 3 (Homo sapiens, UniProt Q99500)
Sequence (Q99500 whole entry): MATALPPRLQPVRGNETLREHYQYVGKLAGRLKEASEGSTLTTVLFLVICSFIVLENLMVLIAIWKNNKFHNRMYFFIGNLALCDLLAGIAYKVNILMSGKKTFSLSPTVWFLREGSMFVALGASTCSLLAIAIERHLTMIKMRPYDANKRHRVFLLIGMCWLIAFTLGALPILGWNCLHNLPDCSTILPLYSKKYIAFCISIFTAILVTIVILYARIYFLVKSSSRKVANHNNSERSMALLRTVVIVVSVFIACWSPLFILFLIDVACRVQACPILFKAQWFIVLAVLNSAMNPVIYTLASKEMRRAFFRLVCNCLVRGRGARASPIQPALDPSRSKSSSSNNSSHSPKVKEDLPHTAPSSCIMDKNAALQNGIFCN
Assay: Agonist activity at human recombinant S1P3 receptor expressed in CHO cells assessed as membrane-bound 35S-GTPgammaS incubated 30 mins prior to substrate addition measured after 1 hr by topcount scintillation counting analysis
Type: functional, cell-based
Conditions: not given

pEC50	Structure (SMILES)
8.05	CCc1cc(-c2noc(-c3sc(CC)c4c3CCC(C)(C)C4)n2)cc(C)c1OC[C@@H](O)CNC(=O)CO

Tested on: not listed separately
Assay: Drug uptake in Wistar rat mesenteric lymph at 10 mg/kg, po after 2.3 hrs
Type: ADME, organism-based, Mesenteric lymph node
Parameters: dose 10 mg/kg, route oral
Conditions: read-out: Drug uptake
In short: as §2

concentration at 2.3 h	Structure (SMILES)
4600 ng/mL	CCc1cc(-c2noc(-c3sc(CC)c4c3CCC(C)(C)C4)n2)cc(C)c1OC[C@@H](O)CNC(=O)CO

Tested on: not listed separately
Assay: Tmax in Wistar rat plasma at 10 mg/kg, po
Type: ADME, organism-based
Parameters: dose 10 mg/kg, route oral
Conditions: not given
In short: as §2

Tmax	Structure (SMILES)
6 h	CCc1cc(-c2noc(-c3sc(CC)c4c3CCC(C)(C)C4)n2)cc(C)c1OC[C@@H](O)CNC(=O)CO
